In experiment [1] the target is Sigma non-opioid intracellular receptor 1 (Rattus norvegicus) (UniProt Q9R0C9). Description: Antagonist activity at sigma 1 receptor in rat PC12 cells assessed as inhibition of PRE-084-mediated NGF-induced neurite outgrowth at 0.25 to 2.5 uM after 96 hrs. In kind it is cell-based. The conditions noted are these: PC-12. In short, it runs like this:
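PC12 cells in differentiation medium with NGF 2.5 ng/ml. The S1R agonist PRE-084 (5, 10, 25 μM; 10 mM stock in apyrogenic water) was given alone or with compound at 0.25 or 2.5 μM. NGF-induced neurite outgrowth was scored. Data are mean±sem of at least 5 experiments, each in triplicate.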

For another experiment, the system named is U-87MG ATCC. Description: Cytotoxicity against human U87 cells assessed as reduction in cell viability after 48 hrs in presence of 10% fetal calf serum by MTS assay. In kind it is functional, cell-based. The gist of the method:
(§1)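 Cells in exponential growth, 3×10^3 per well, in medium with 10% FCS. Capan-2, PaCa3, MDA-MB 231, SUM 159 and PC3 were grown in DMEM/Ham's F12 with glutamine 2 mM and insulin 10 µg/ml. U87 was grown in EMEM and LNCaP in RPMI, each with glutamine. Compound 0.1–100 µM, continuous exposure (24 h; 48 h for the 48 h lines). MTS, OD 490 nm. IC50 read graphically. Three independent experiments in octuplicate.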
A general note: Tetrazolium dyes change colour on reduction, which living cells bring about.

Another experiment deals with Capan-2. Description: Cytotoxicity against human Capan2 cells assessed as reduction in cell viability after 48 hrs in presence of 10% fetal calf serum by MTS assay. In kind it is functional, cell-based. In short, it runs like this:
as §1

Experiment [2] is described as follows: Induction of apoptosis in human Paca3 cells assessed as late apoptotic cells in absence of 10% fetal calf serum at 10 uM after 24 hrs by annexin V-FITC/propidium iodide staining-based flow cytometry (reference value: 4.6 +/- 0.5%). In kind it is functional. In general terms: Flow cytometry measures light scatter and fluorescence of single cells or particles in a stream.

Experiment [3] is described as follows: Cytotoxicity against human LNCAP cells assessed as reduction in cell viability after 24 hrs in absence of 10% fetal calf serum by MTS assay. Type of experiment: functional, cell-based. In short, it runs like this: (§2)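 Cells starved 24 h in low-glucose medium without FCS, then treated 24 h with compound in serum-free conditions. MTS read-out, OD 490 nm, expressed as percent of untreated control. IC50 read graphically from the dose-response plot. Three independent experiments in octuplicate.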

Experiment [4] can be described thus: Induction of apoptosis in human Paca3 cells assessed as late apoptotic cells in presence of 10% fetal calf serum at 25 uM after 24 hrs by annexin V-FITC/propidium iodide staining-based flow cytometry (reference value: 4 +/- 0.8%). Type of experiment: functional.
Experiment [5] is described as follows: Cytotoxicity against human Paca3 cells assessed as decrease in cell viability under starvation condition after 24 hrs by MTS assay. In kind it is functional, cell-based. The note with it: Paca3, 24 h. In short, it runs like this:
as §2

A short description of experiment [6]: Cytotoxicity against human LNCAP cells assessed as reduction in cell viability after 24 hrs in presence of 10% fetal calf serum by MTS assay. In kind it is functional, cell-based. In short, it runs like this:
as §1

Calls of active or inactive are those of the source. The calls are words filed in the database; no cut-off is given here.

Results on one compound are retold here after ChEMBL document CHEMBL3877244, “Synthesis and biological evaluation of new aryl-alkyl(alkenyl)-4-benzylpiperidines, novel Sigma Receptor (SR) modulators, as potential anticancer-agents” (Eur J Med Chem, 2016).

Sequence of Sigma non-opioid intracellular receptor 1 (Rattus norvegicus) (Q9R0C9 whole entry): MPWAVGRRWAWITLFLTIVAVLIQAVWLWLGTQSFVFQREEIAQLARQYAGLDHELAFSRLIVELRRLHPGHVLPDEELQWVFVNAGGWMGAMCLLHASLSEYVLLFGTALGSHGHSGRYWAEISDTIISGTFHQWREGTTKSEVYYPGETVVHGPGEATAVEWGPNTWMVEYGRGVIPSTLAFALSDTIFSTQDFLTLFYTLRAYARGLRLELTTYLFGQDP

The term IC50 denotes the concentration that gives 50% inhibition. Regarding `C/C(=C\CN1CCC(Cc2ccccc2)CC1)c1ccc2ccccc2c1`, the inhibition entry in experiment [1] is “Active”. The outcome in the experiment on U-87MG ATCC and with Capan-2 was Active. The Activity in experiment [2] amounted to 17.2%; in experiment [4], 34.1%. Further, the IC50 in experiment [3] came to 9.58 µM; in experiment [5], 7 µM; in experiment [6], 61.1 µM.
